Our source for the IC50 values is ChEMBL document CHEMBL1165931, “Cytotoxic indole alkaloids from Melodinus tenuicaudatus” (J Nat Prod, 2010).

Bounds are passed on as bounds.

Assay type in all cases: functional, cell-based
One test has as its system SMMC-7721. The test can be described thus: Cytotoxicity against human SMMC7721 cells after 48 hrs by MTT assay. The gist of the method:
(§1)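 Cells grown in RPMI-1640 or DMEM with 10% FBS at 37 °C under 5% CO2. Adherent lines (A-549, MCF-7, SMMC-7721, SW480) were left to attach for 12 h before dosing; suspension HL-60 was seeded just before dosing at 1 × 10^5 cells/mL. Compounds were given in DMSO at 0.0625, 0.32, 1.6, 8 and 40 µmol, in triplicate, for 48 h. Read-out by MTT; cisplatin and vinorelbine were positive controls.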
In general terms: Formazan colour is commonly taken as a measure of viable cells.

Another test deals with HL-60. The test can be described thus: Cytotoxicity against human HL60 cells after 48 hrs by MTT assay. Put shortly:
as §1

A further test has as its system SW480. The test is described as follows: Cytotoxicity against human SW480 cells after 48 hrs by MTT assay. The gist of the method: as §1
The test system of another test is MCF7. The test is described as follows: Cytotoxicity against human MCF7 cells after 48 hrs by MTT assay. Put shortly: as §1
The next test concerns A549. The test is described as follows: Cytotoxicity against human A549 cells after 48 hrs by MTT assay. Put shortly:
as §1

For `CC[C@]12C=CCN3CCc4c(n(c5ccccc45)[C@@H](c4ccc5c(c4)[C@@]46CCN7CC=C[C@@]8(C[C@@H](C(=O)OC)[C@]4(N5)[C@@H]8C)[C@H]76)C1)[C@@H]32`, the IC50 was found to be 3.2 µmol with SMMC-7721; 1.1 µmol in the test on HL-60; 1.4 µmol in the test with SW480; 2.9 µmol with MCF7; 4.8 µmol in the test on A549.
Take `CC[C@]12C=CCN3CCc4c(n(c5ccccc45)[C@@H](OC)C1)[C@@H]32`: the IC50 in the test with SMMC-7721 is 22.1 µmol; in the test with HL-60 it was 15.9 µmol; with SW480 it was 32.2 µmol; in the test with MCF7, 29.3 µmol; in the test on A549, above 40 µmol.
As for `CC[C@]12C=CCN3CC[C@]4(C(=C(C(=O)OC)C1)Nc1cc(OC)ccc14)[C@@H]32`, the IC50 in the test on SMMC-7721 was found to be 13.1 µmol; with HL-60, 0.2 µmol; in the test with SW480 it was 12.7 µmol; with MCF7 it was 2.1 µmol; in the test with A549, 12.8 µmol.
As for `CC[C@]12C=CCN3CC[C@]4(C(=C(C(=O)OC)C1)Nc1cc5c(cc14)[C@@H]1[C@H](O5)[C@@H](O)[C@@]4(CC)CC(C(=O)OC)=C5Nc6ccccc6[C@@]56CCN1[C@@H]46)[C@@H]32` [MELODININE K], the IC50 in the test with SMMC-7721 turned out to be 3 µmol; in the test with HL-60, 0.1 µmol; with SW480, 5.7 µmol; in the test on MCF7 it was 2.7 µmol; in the test with A549 it was 5 µmol.
For the compound `COC(=O)[C@@H]1C[C@@]23C=CCN4CC[C@@]5(c6ccccc6N[C@]15[C@@H]2C)[C@@H]43` [VINDOLININE], the IC50 was found to be 20.7 µmol in the test with SMMC-7721; 6.8 µmol in the test with HL-60; 15.2 µmol in the test on SW480; 21.9 µmol with MCF7; 26.3 µmol in the test on A549.
Turning to `CCC1=C[C@@H]2CN(C1)Cc1c([nH]c3ccccc13)[C@@](C(=O)OC)(c1cc3c(cc1OC)N(C)[C@H]1[C@@](O)(C(=O)OC)[C@H](OC(C)=O)[C@]4(CC)C=CCN5CC[C@]31[C@@H]54)C2` [VINORELBINE], the IC50 in the test with SMMC-7721 was 4.7 µmol; in the test on HL-60, below 0.06 µmol; with SW480, above 40 µmol; in the test with MCF7, 17.2 µmol; in the test on A549, 26.1 µmol.
